Source: PubChem BioAssay
Only some compounds are listed: those with a hit (about 1.7% of all), similar ones and a draw of the others.
RanGTP-Impb inh – disruptors of Ran-importin-beta complex formation – biochemical, FRET, CFP-Ran, YFP-importin-beta, homogeneous, primary screen; cell-free CFP-Ran/YFP-importin-beta FRET ratio; inhibition, % (test concentration not listed); 300,000 tested, 1.1% active; AID 2216;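 active = more than half of the replicate wells show a fall in the fluorescence ratio signal beyond about 16%, limit read from the data, passing the limit was not always enough; inconclusive = exactly half of the replicate wells pass the set limit; inactive = fewer than half of replicates pass the limit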;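 note: 0% = DMSO wells and 100% = Ran loaded with GDP instead of GTP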
Rce1 inhib – yeast Ras-converting enzyme inhibition; Q03530; yeast membranes, quenched prenylated peptide cleavage fluorescence; calls only; 290,000 tested, 0.27% active;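 active = fall in fluorescence gain of 50% or more versus controls, with final raw signal at or below 3038400; inconclusive = same 50% fall but final raw signal above 3038400; inactive = fall in fluorescence gain under 50%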;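 note: plate controls were neutral control wells for no effect and wells lacking membranes for full effect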
Target sequence (Q03530 whole entry, looked up): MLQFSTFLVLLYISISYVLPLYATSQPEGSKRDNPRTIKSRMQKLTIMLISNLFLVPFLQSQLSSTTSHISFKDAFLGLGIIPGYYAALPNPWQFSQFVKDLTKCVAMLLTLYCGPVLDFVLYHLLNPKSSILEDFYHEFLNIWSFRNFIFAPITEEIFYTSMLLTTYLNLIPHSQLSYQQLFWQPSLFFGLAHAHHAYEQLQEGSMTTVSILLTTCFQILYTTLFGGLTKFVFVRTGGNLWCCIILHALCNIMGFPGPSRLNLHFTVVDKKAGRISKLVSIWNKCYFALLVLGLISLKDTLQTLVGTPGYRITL
Runt-CBFb FRET – inhibitors of human RUNX1 Runt domain binding to CBFb. Q01196+Q13951. Cerulean-Runt/Venus-CBFb FRET ratio 530/480, 1 h. inhibition, % at 20 µM. 220,000 tested, 0.46% active. AID 1496;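 active = inhibition over about 50% at 20 µM in the single-dose screen, limit read from the data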;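 note: 0% = DMSO wells and 100% = excess unlabeled CBFb competitor control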
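test system = Cerulean-Runt domain fusion protein, energy donor | probe or stimulus = Venus-CBFb binding partner, 100 nM | incubation = two 1 h room-temperature incubations shielded from light | detection = fluorescence energy transfer, 422 nm excitation, 530/480 nm emission | measure = loss of energy transfer signal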
Runt-SMMHC FRET – Runt domain-CBFb-SMMHC interaction inhibition; AID 1434; 220,000 tested, 0.74% active; inhibition, % at 20 µM; Cerulean-Runt/Venus-CBFb-SMMHC FRET ratio 530/480, 1 h; Q01196+Q13951;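 active = mean inhibition across duplicate retests at 20 µM reaching about 50%, limit read from the data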;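 note: 0% = DMSO wells and 100% = wells with excess untagged CBFb-SMMHC; inhibitors lower the FRET ratio by blocking Runt binding to CBFb-SMMHC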
Vif inh – HIV Vif inhibition | HEK293T cells, Vif self-association by quenched fluorescence, imaging, 24 h | inhibition, % at 7.49 µM | 340,000 tested, 0.35% active | AID 602346; in the data active = inhibition above about 50%, passing the limit was not always enough; inconclusive = no clear call, values can overlap the other calls; inactive = below about 31%
RUNX1 CBFb TR – inhibitors of human RUNX1 Runt domain binding to CBFb; inhibition, % at 20 µM; TR-FRET RUNX1 Runt domain-CBFb binding; shares compounds with Runt-CBFb FRET; 480 tested, 20% active; in the data active = inhibition above about 40%
An asterisk follows results filed as active; i = inactive; ? = inconclusive; . = no result given.

SMILES	RanGTP-Impb inh	Rce1 inhib	Runt-CBFb FRET	Runt-SMMHC FRET	Vif inh	RUNX1 CBFb TR
CCCCC(=O)NNC(=S)NC(=O)c1ccc([N+](=O)[O-])cc1	3	i	54*	22	3	-20
CCOCC(=O)NC1CCc2cc(OC(=O)COCC)c(OC)c(OC)c2-c2ccc(SC)c(=O)cc21 (stereo unspecified)	.	.	.	.	95*	.
Cc1cc(C)nc(Sc2ncnc(N)c2[N+](=O)[O-])n1	-1	i	58*	14	2	23
O=C(NC1CCCCCC1)c1ccc[nH]c1=S	1	i	54*	60*	2	-36
Cc1ccc(-c2noc(CN3C(C)CCCC3C)n2)cc1 (stereo unspecified)	9	i	84*	-8	-2	-41
O=C(C#Cc1cccc([N+](=O)[O-])c1)c1ccccc1	0	i	51*	30	0	28
CC1(C)CC(=O)C=C(NC2CCCCCCC2)C1	1	i	-2	-1	-5	.
Cc1cc(C)c(C(=O)N(C)C2CCCN(Cc3ccccc3F)C2)o1 (stereo unspecified)	2	i	.	.	3	.
Cc1cc2c(c(=O)n1Cc1cccnc1)C(Cc1ccccc1)C(C#N)=C(N)O2 (stereo unspecified)	36*	i	58*	86*	-1	-21
Cc1ccc([N+](=O)[O-])cc1NC(=S)NC(=O)c1cccs1	4	i	2	1	3	.
CCCCn1nc2cc(C(=O)NCc3ccco3)ccc2c1OCC	-5	i	2	-2	5	.
CCCOc1ccccc1-c1nc2c([nH]1)c(=O)[nH]c(=O)n2C	75*	.	75*	133*	-6	-13
CCc1nc2sc3c(O)cc(=O)[nH]c3c2cc1C	-1	i	52*	56	8	54*
O=C(Nc1ccccc1)C1=C(c2ccccc2)S(=O)(=O)CCS1(=O)=O	-1	i	52*	44	11	23
Nc1nc(SCc2ccccc2Cl)c2ncn(C3OC(CO)C(O)C3O)c2n1 (stereo unspecified)	.	.	.	.	-1	.
O=C(Nc1ccon1)Nc1ccccc1C(F)(F)F	4	i	.	.	.	.
CNc1sc(C(=O)c2ccc(F)cc2)c(N)c1-c1nc2ccccc2s1	0	i	5	0	-2	.
CCN1CCc2nc(NC(=O)C(c3ccccc3)c3ccccc3)sc2C1	?	i	51*	106*	.	-8
CCOC(=O)C1(S(=O)(=O)c2ccc(Cl)cc2)CCN(Cc2ccc(C)cc2)CC1	-2	i	-2	3	-3	.
O=C1c2ccccc2C(=O)N1CC(O)COc1ccccc1Cl (stereo unspecified)	-2	i	.	.	8	.
CCOC(=O)C1=C(Cc2ccc(C)cc2)C(=O)c2ccccc2C1=O	-11	i	50*	51*	.	-51
O=C(NCc1ccc(F)cc1)c1noc2c1CCCC2	-3	i	54*	-1	0	4
Cc1occc1C(=O)Nc1cnn(CCCC(=O)O)c1	-1	i	.	.	-11	.
CCn1c(SCC(=O)Nc2ccc3c(c2)OCO3)nnc1C(C)C	-1	i	.	.	10	.
CN1C=CC2=C(C#N)C(N)C(C#N)(C#N)C(c3ccccc3)C2C1 (stereo unspecified)	40*	i	71*	62*	.	32
SMILES	RanGTP-Impb inh	Rce1 inhib	Runt-CBFb FRET	Runt-SMMHC FRET	Vif inh	RUNX1 CBFb TR
Cc1ncoc1C(=O)Nc1ncc([N+](=O)[O-])s1	1	i	64*	27	5	20
Cc1cc(CC(C)C)n(-c2nc3ccccc3c(=O)n2OCC(=O)N(C)C)n1	.	i	1	1	9	.
Cn1c(=O)cc(OCC(=O)NCc2ccccn2)c2ccccc21	2	i	0	-9	6	.
CC(=O)N1CSCC1C(=O)NNS(=O)(=O)c1ccccc1 (stereo unspecified)	2	i	-3	-6	0	.
CCOC(=O)C1=C(C)N(c2ccccc2)C(=O)/C1=C\c1ccc(O)c(OC)c1	3	i	55*	-4	1	60*
Cc1cc(C)nc(SCC(=O)c2cc3ccccc3oc2=O)n1	-1	i	54*	26	-2	14
O=C(NCC1CCCO1)c1cccc(Oc2ccc([N+](=O)[O-])cc2)c1 (stereo unspecified)	3	i	.	.	-8	.
CC(=O)c1c(C)[nH]c(C(=O)CN2C(=O)NC3(CCCCC3C)C2=O)c1C (stereo unspecified)	.	.	.	.	-2	.
COc1ccc(Nc2ccc([N+](=O)[O-])cn2)cc1	-4	i	.	.	-2	.
CC(C)c1ccc(NC(=O)N2CCCC2C(=O)Nc2ccc(-n3cnnn3)cc2)cc1 (stereo unspecified)	1	i	-1	3	29	.
CCCCn1c(N)c(N(CCC(C)C)C(=O)CCN2C(=O)C3CC=CCC3C2=O)c(=O)[nH]c1=O (stereo unspecified)	1	.	.	.	-5	.
CC(=O)Nc1cc(-c2cccc(F)c2)cn2c(-c3ccc(F)cc3)cnc12	.	.	.	.	11	.
CC(C)(C)C(=O)CSc1ncccn1	5	.	58*	42	-8	70*
CCCCOC(=O)Nc1ccccc1C(N)=O	?	i	51*	116	-2	2
Cc1ccc(C(=O)/C=C\C(=O)c2ccc(C)cc2)cc1	7	i	62*	51*	3	-12
Cc1sc2nc(CN3CCN(c4ccc(O)cc4)CC3)[nH]c(=O)c2c1C	?	i	54*	-4	-6	63*
CN1CCN(C(=S)c2ccc(Br)cc2)CC1	?	i	50*	44	7	6
Cc1c(C)c2c(OCC(=O)N3CCC(C(N)=O)CC3)cc3c(c2oc1=O)CCC(C)(C)O3	5	i	.	.	-7	.
CC(C)Oc1ccc(S(=O)(=O)N2CCOCC2)cc1NC(=O)CN1C(=O)NC2(CCCC2)C1=O	1	i	.	.	-12	.
O=C(Nc1ccc2c(c1)CCCN2C(=O)c1ccccc1)c1ccccc1	2	i	.	.	-1	.
COc1ccccc1OCC(=O)Nc1ccc(S(=O)(=O)N2CCN(C)CC2)cc1	5	i	2	-4	-4	.
CCO[C@@H]1OC(C(=O)O)=C[C@H](c2csc3ccccc23)[C@H]1CCCO	-2	i	-1	3	-1	.
COC(=O)c1ccc(C(=O)OC)c(NC(=S)N2CCCCC2C)c1 (stereo unspecified)	?	i	72*	87*	7	67*
O=S(=O)(NC1CCCCC1Oc1ccccc1)c1ccccc1 (stereo unspecified)	3	i	0	0	-8	.
CCOC(=O)CN1NC2(CCCC(C)C2)NC1=S (stereo unspecified)	?	i	51*	32	2	10
CC1(C)CC(=O)c2c(oc3cc(O)c(O)cc23)C1	0	i	52*	44	-1	25
Cn1c(CNc2ccc(Cl)cc2)nc2ccccc21	-2	i	0	1	-22	.
CCOC(=O)c1cc2c(=O)n3ccccc3nc2n(CC2CCCO2)c1=NC(=O)/C=C/c1ccccc1 (stereo unspecified)	-4	.	81*	86*	-6	33
Cc1cc(C)c2c(N)c(C(=O)Nc3nccs3)sc2n1	0	i	56*	39	-5	16
